# Results: ChEMBL document CHEMBL1145187
# What was measured:
# [1] = target: T1, Estrogen receptor (Homo sapiens) (UniProt P03372); assay: Relative binding affinity for human estrogen receptor alpha
# T1 sequence (whole entry): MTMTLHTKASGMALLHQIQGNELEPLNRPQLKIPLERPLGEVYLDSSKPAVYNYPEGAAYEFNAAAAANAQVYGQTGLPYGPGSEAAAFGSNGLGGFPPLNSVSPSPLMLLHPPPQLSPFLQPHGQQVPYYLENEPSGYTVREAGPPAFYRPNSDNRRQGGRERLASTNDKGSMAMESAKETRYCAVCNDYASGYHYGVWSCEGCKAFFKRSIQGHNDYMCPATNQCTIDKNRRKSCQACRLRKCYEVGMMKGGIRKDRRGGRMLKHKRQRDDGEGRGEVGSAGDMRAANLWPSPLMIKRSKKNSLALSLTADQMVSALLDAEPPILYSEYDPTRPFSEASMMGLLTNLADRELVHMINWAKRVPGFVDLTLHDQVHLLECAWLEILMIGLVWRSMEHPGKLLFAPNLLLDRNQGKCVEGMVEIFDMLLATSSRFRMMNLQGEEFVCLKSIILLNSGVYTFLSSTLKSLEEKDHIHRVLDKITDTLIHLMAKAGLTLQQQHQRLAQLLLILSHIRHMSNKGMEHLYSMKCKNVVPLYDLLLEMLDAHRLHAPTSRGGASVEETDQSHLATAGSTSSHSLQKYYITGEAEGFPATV
# [2] = target: Estrogen receptor beta (Homo sapiens) (UniProt Q92731); assay: Transcriptional efficacy against human estrogen receptor beta at 10e-8 M; format: functional
# Estrogen receptor beta (Homo sapiens), sequence (Q92731 whole entry): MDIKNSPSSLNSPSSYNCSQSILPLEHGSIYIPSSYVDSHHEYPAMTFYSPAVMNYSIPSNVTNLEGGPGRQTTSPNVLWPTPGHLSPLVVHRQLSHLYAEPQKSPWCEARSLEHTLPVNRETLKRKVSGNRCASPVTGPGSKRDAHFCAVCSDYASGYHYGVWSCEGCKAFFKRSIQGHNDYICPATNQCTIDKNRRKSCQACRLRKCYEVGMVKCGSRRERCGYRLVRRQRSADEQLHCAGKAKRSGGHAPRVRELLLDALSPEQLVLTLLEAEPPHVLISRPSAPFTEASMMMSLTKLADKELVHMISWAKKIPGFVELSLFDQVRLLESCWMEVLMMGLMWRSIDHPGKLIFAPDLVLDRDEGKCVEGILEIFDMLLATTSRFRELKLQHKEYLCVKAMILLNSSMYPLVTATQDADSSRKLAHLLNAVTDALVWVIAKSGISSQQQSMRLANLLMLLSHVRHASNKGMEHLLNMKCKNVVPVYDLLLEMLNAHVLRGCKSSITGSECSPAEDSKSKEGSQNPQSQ
# Method in brief: (§1)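 HEC-1 cells were grown in phenol-red MEM with 5% calf serum and 5% fetal calf serum, then plated in phenol-red-free improved MEM with 5% charcoal dextran-treated calf serum. They were lipofectin-transfected for 5 h at 37 °C with ERβ expression vector, 2ERE-pS2-Luc and pCMV β-galactosidase. Ligand was then added for 24 h.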
# [3] = target: Estrogen receptor beta (Homo sapiens) (UniProt Q92731); assay: Transcriptional efficacy against human estrogen receptor beta at 10e-6 M; format: functional; method in brief: as §1
SMILES,Relative binding affinity [1],Efficacy [2],Efficacy [3]
Oc1ccc(-n2cc3ccc(O)c(Br)c3n2)cc1,0.02,1.4%,29%
Oc1ccc(-n2cc3ccccc3n2)cc1,0.02,–,–
Oc1ccc(-n2nc3ccc(O)cc3c2Cl)cc1,0.3,88%,89%
Cc1c2cc(O)ccc2nn1-c1ccc(O)cc1,0.03,57%,87%
Oc1ccc(-n2nc3ccc(O)cc3c2I)cc1,0.17,85%,58%
Oc1ccc(-n2nc3cc(O)ccc3c2Cl)cc1,0.08,–,–
Oc1ccc(-n2nc3ccc(O)cc3c2-c2ccccc2)cc1,0.04,11%,28%
Oc1ccc(-n2nc3ccccc3c2Cl)cc1,0.03,–,–
Oc1ccc2nn(-c3ccc(O)c(Cl)c3)cc2c1,0.07,–,–
Oc1ccc(-n2nc3c(Cl)c(O)ccc3c2Cl)cc1,0.07,–,–
CCc1c2cc(O)ccc2nn1-c1ccc(O)cc1,0.08,63%,100%
Oc1ccc(-n2nc3ccc(O)cc3c2C(F)(F)F)cc1,3.9,78%,74%
CC(C)c1c2cc(O)ccc2nn1-c1ccc(O)cc1,0.14,–,–
N#Cc1c2cc(O)ccc2nn1-c1ccc(O)cc1,1.4,82%,56%
Oc1ccc2nn(-c3ccccc3)c(Cl)c2c1,0.014,–,–
Oc1ccc(-n2cc3ccc(O)cc3n2)cc1,0.008,1.7%,75%
CCCc1c2cc(O)ccc2nn1-c1ccc(O)cc1,0.04,–,–
Oc1ccc(-n2cc3cc(O)ccc3n2)cc1,0.049,47%,90%
C=CCc1c2cc(O)ccc2nn1-c1ccc(O)cc1,0.06,–,–
Oc1ccc2nn(-c3ccc(O)c(Cl)c3)c(Cl)c2c1,0.023,–,–
Oc1ccc2nn(-c3ccccc3)cc2c1,< 0.004,–,–
Oc1ccc(-n2nc3ccc(O)cc3c2Br)cc1,0.18,66%,67%
